Results published in ChEMBL document CHEMBL4041473, “Identification of novel microsomal prostaglandin E2 synthase-1 (mPGES-1) lead inhibitors from Fragment Virtual Screening” (Eur J Med Chem, 2017).

What was measured:
[1] = molecular target: T1, Prostaglandin E synthase (Homo sapiens) (UniProt O14684); assay: Inhibition of mPGES-1 in microsomes isolated from IL-1beta-stimulated human A549 cells at 10 uM using PGH2 as substrate preincubated for 15 mins followed by substrate addition measured after 1 min by RP-HPLC method relative to control; assay type: cell-free
T1 sequence (whole entry): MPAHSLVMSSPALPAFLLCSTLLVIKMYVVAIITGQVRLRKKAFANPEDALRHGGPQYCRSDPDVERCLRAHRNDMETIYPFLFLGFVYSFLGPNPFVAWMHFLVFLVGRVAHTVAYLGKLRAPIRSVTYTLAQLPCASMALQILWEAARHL
Procedure, shortened: (§1)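 mPGES-1 source: microsomes of A549 cells stimulated 48 h with IL-1β (1 ng/ml), sonicated, spun 10,000×g 10 min then 174,000×g 1 h at 4 °C. Diluted in 0.1 M potassium phosphate pH 7.4 with 2.5 mM glutathione. Compound or DMSO vehicle added 15 min at 4 °C, then 20 µM PGH2 for 1 min at 4 °C. Stopped with FeCl2/citric acid plus 11β-PGE2. PGE2 measured by solid-phase extraction and RP-HPLC.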

Prostaglandin E synthase = molecular target: T2, Prostaglandin E synthase (Homo sapiens, UniProt O14684); assay: Inhibition of mPGES-1 in microsomes isolated from IL-1beta-stimulated human A549 cells using PGH2 as substrate preincubated for 15 mins followed by substrate addition measured after 1 min by RP-HPLC method; assay type: cell-free; procedure, shortened: as §1
T2 sequence (O14684 whole entry): T1 sequence (whole entry)

Row | SMILES | inhibition [1] | IC50 (Prostaglandin E synthase)
1 | CC(=O)O/N=C1\C=Cc2c(no[n+]2[O-])C1=O | 20% | –
2 | O=C1c2nc3nonc3nc2-c2cccc(O)c21 | 5% | –
3 | O=C(Oc1ccc2c(c1)C(=O)c1nc3nonc3nc1-2)c1ccccc1 | 85% | 2400 nM
4 | O=C(Oc1cccc2c1C(=O)c1nc3nonc3nc1-2)c1ccccc1 | 70% | 4600 nM
5 | O=C1c2ccccc2-c2nc3nonc3nc21 | 30% | –
6 | O=C1c2cc(O)ccc2-c2nc3nonc3nc21 | 15% | –
7 | O=C(Oc1ccc2c(c1)-c1nc3nonc3nc1C2=O)c1ccccc1 | 70% | 2400 nM
8 | O=C1c2ccc(O)cc2-c2nc3nonc3nc21 | 30% | –
